One may read the IC50 as the point on the concentration scale where inhibition reaches its midpoint. Low readings indicate greater potency in that assay, high ones weaker potency in that assay.

The values that follow come from ChEMBL document CHEMBL2021824, “Structural modifications modulate stability of glutathione-activated arylated diazeniumdiolate prodrugs” (Bioorg Med Chem, 2012).

The source made the active and inactive calls. The rule behind the calls is not given here.

In data set [1] the test system is NCI-H1703. The data set is described as follows: Antiproliferative activity against human NCI-H1703 cells after 48 hrs by MTT assay. The data set is classed as functional, cell-based. Conditions: NCI-H1703, 48 h.
Data set [2] can be described thus: Prodrug activation assessed as GSH-induced nitric oxide production per mol of the compound by chemiluminescence assay. The data set is classed as physicochemical. The procedure, abridged: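 Phosphate buffer, pH 7.4, containing 4 mM GSH at 37 °C was sparged with inert gas until the detector response was steady. The prodrug was then injected and NO release followed over time. The release curve was integrated to give mol NO per mol compound, reported as mean (SE).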

Data set [3] can be described thus: Half life of the compound in GSH-containing buffer. The data set is classed as physicochemical. Put shortly: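 Loss of the diazeniumdiolate chromophore followed by UV-visible spectrophotometry at 37 °C. Absorbance was tracked at each compound's λmax. kobs came from a first-order exponential fit and half-life was derived from it. Mean (SE).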
Data set [4] concerns NCI-H1703. The data set is described as follows: Induction of apoptosis in human NCI-H1703 cells assessed as PARP cleavage at 1 uM after 4 hrs by Western blotting analysis. The data set is classed as functional, cell-based. Put shortly:
(§1)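 H1703 lung adenocarcinoma cells exposed to 1 μM compound for 4 h. Western blots probed for phospho-SAPK/JNK, phospho-c-jun, ATF3, PARP (full-length and 89-kDa cleaved fragment) and cleaved effector caspases 3 and 7.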
For orientation: In western blotting, separated proteins are transferred to a membrane and probed.

For data set [5], the system named is H1703. Nature of the data set: Induction of SAPK/JNK-mediated c-jun phosphorylation in human H1703 cells at 1 uM after 4 hrs by Western blotting analysis. Type of data set: cell-based. Put shortly: as §1
Data set [6] in a line: Induction of SAPK/JNK-mediated ATF3 upregulation in human H1703 cells at 1 uM after 4 hrs by Western blotting analysis. Type of data set: cell-based. The procedure, abridged:
as §1

Data set [7] relates to NCI-H1703. Nature of the data set: Induction of apoptosis in human NCI-H1703 cells assessed as cleaved of caspase 3 level at 1 uM after 4 hrs by Western blotting analysis. Type of data set: functional, cell-based. The procedure, abridged:
as §1

Data set [8] concerns NCI-H1703. Nature of the data set: Metabolic stability in human NCI-H1703 cells assessed as formation of arylated GSH at 5 uM after 5 mins by LC/MS analysis. Type of data set: ADME, cell-based. The following applies: nci-h1703, 5 min. The procedure, abridged:
(§2)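 H1703 cells plated in flasks and incubated overnight at 37 °C, then treated with 5 μM compound for 5, 30 or 60 min. Cells lysed by scraping in 10 mM HCl with freeze-thaw cycles, then deproteinized with 5-sulfosalicylic acid and centrifuged. Supernatant analyzed by LC/MS with positive APCI on a C18 column using a water/acetonitrile/0.1% formic acid gradient. Extracted ion chromatograms tracked parent and arylated GSH.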

The subject of data set [9] is NCI-H1703. The data set is described as follows: Metabolic stability in human NCI-H1703 cells assessed as formation of arylated GSH at 5 uM after 60 mins by LC/MS analysis. The following applies: nci-h1703, 1 h. Type of data set: ADME, cell-based. The procedure, abridged: as §2
In data set [10] the test system is NCI-H1703. Nature of the data set: Antitumor activity against human NCI-H1703 cells xenografted in athymic NCr-nu/nu mouse at 20 umol/kg, ip 5 times a week for 4-weeks relative to control. The data set is classed as functional, organism-based. Put shortly: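 H1703 cells implanted in the flank of 7-week-old female athymic NCr-nu/nu mice. Dosing started once tumors reached 2 × 2 × 2 mm3 (typically four weeks). Compound was given as Pluronic P123 micelles at 20 μmol/kg ip, five times a week for four weeks. Vehicle controls received 2.25% Pluronic P123 in PBS. Tumors measured by caliper and body weights tracked. Welch-corrected t-test.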

Data set [11] concerns NCI-H1703. The data set is described as follows: Induction of apoptosis in human NCI-H1703 cells assessed as cleaved of caspase 7 level at 1 uM after 4 hrs by Western blotting analysis. Type of data set: functional, cell-based. Put shortly: as §1
Data set [12] deals with NCI-H1703. Nature of the data set: Metabolic stability in human NCI-H1703 cells assessed as formation of arylated GSH at 5 uM after 30 mins by LC/MS analysis. Type of data set: ADME, cell-based. The following applies: nci-h1703, 0.5 h. Put shortly:
as §2

Data set [13] relates to H1703. Nature of the data set: Induction of SAPK/JNK phosphorylation in human H1703 cells at 1 uM after 4 hrs by Western blotting analysis. The data set is classed as cell-based. The procedure, abridged:
as §1

The compound `CCOC(=O)N1CCCN(/[N+]([O-])=N/Oc2ccc([N+](=O)[O-])cc2C#N)CC1` returned an IC50 in the data set with NCI-H1703 [1] of 2620 nM. In data set [2], the NO yield came out at 2.01 mol/mol. Moreover, the t1/2 in data set [3] is listed as 66 min.
In the data set with NCI-H1703 [1], `CCOC(=O)N1CCN(/[N+]([O-])=N/Oc2ccc([N+](=O)[O-])cc2[N+](=O)[O-])CC1` gave a half-inhibitory concentration (IC50) of 1080 nM. Besides, the NO yield in [2] worked out at 1.96 mol/mol.
Take `CCOC(=O)N1CCCN(/[N+]([O-])=N/Oc2ccc(C#N)cc2[N+](=O)[O-])CC1`: in the data set on NCI-H1703 [1], inhibition was half-maximal at 680 nM (IC50). Also, the NO yield in [2] came to 1.96 mol/mol. The compound further gave a t1/2 in data set [3] of 42.6 min.
Consider `CCOC(=O)N1CCN(/[N+]([O-])=N/Oc2ccc([N+](=O)[O-])cc2C#N)CC1`, for which the outcome (in the data set with NCI-H1703 [4]; in the data set on H1703 [5]; in data set [6]; in the data set on NCI-H1703 [7]; in the data set with NCI-H1703 [10]; in the data set on NCI-H1703 [11]) was Active. Also, in the data set with H1703 [13], the result was Active. Moreover, the values for the Stability result in the data set on NCI-H1703 [8], with NCI-H1703 [9] and in the data set with NCI-H1703 [12] were “Stable”, “Unstable” and “Stable”, respectively. Besides, it took 550 nM to reach half-maximal inhibition in the data set with NCI-H1703 [1] (IC50). Besides, in [2], the NO yield came out at 2.04 mol/mol. The compound also yielded a t1/2 in [3] of 33.6 min.
`CCOC(=O)N1CCN(/[N+]([O-])=N/Oc2ccc(C#N)cc2[N+](=O)[O-])CC1`: the IC50 in the data set with NCI-H1703 [1] is 730 nM. Also, the NO yield in data set [2] came to 2.02 mol/mol. Also, the t1/2 in data set [3] turned out to be 22.1 min.
As for `CCOC(=O)N1CCCN(/[N+]([O-])=N/Oc2ccc([N+](=O)[O-])cc2[N+](=O)[O-])CC1`, in [2], the NO yield was determined as 2 mol/mol.
As for `CCOC(=O)N1CCN(/[N+]([O-])=N/Oc2ccc(C#N)cc2C#N)CC1`, the IC50 in the data set on NCI-H1703 [1] was > 20000 nM. Further, in data set [3], the t1/2 is 918 min.
